PMC8791284 (SLAS discovery : advancing life sciences R & D, 2021)

Columns and labels:
[1] = test system: CDK9 (Ser2-RNA polymerase II phosphorylation); assay: Western blot of phospho-Ser2 RNA polymerase II in KRAS^G12D MEFs; assay type: cell-based, mouse; settings: 6 h, 0.1, 1 and 10 μM
[2] = test system: KRAS^G12D-expressing MEFs; assay: ATP-based cell viability assay; parameters: species or system mouse; settings: Suppl. Fig. S3
In short: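 KRAS^G12D- and HRAS^WT-expressing mouse embryonic fibroblasts are dispensed onto plates pre-spotted with test compound from 10 mM stocks. Test compound is used at 5 μM final for the primary screen, or as serial dilutions for dose–response. After 72 h, CellTiter-Glo reagent is added, incubated 15 min, and luminescence is read. Each plate is checked by Z' factor and carries a reference HSP-90 inhibitor dose–response.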

[3] = test system: BRAF^V600E-expressing MEFs; assay: Cell proliferation assay, BRAF^V600E MEFs; assay type: cell-based, mouse; settings: versus other MEF panel lines, Fig. 1E

SMILES: CC(C)(C)c1cnc(CSc2cnc(NC(=O)C3CCNCC3)s2)o1 [SNS032]
- phosphorylation level of Ser2-RNA polymerase II [1]: diminished the Ser2 phosphorylation level in a dose-dependent manner
- sensitivity of KRAS^G12D MEFs versus HRAS^WT MEFs in cell viability assay [2]: more sensitive

SMILES: CC(C)(C)c1nc(-c2cccc(NS(=O)(=O)c3c(F)cccc3F)c2F)c(-c2ccnc(N)n2)s1 [dabrafenib]
- specific activity against BRAF^V600E-expressing MEFs [3]: showed specific activity

SMILES: CCCS(=O)(=O)Nc1ccc(F)c(C(=O)c2c[nH]c3ncc(-c4ccc(Cl)cc4)cc23)c1F [vemurafenib]
- specific activity against BRAF^V600E-expressing MEFs [3]: showed specific activity
